# In ChEMBL document CHEMBL5030538 (J Med Chem, 2021):
# Active and inactive are the calls of the source. No cut-off for these calls is given here.
# How the values were obtained:
# HREC [1] = experiment: Antiangiogenic activity against HREC cells assessed as inhibition of tube formation measured after 24 hrs by matrigel based tube formation assay; format: functional, cell-based; conditions: Homo sapiens
# HREC [2] = experiment: Antimigratory activity against VEGF-A stimulated HREC assessed as wound closure at 5 uM measured after 48 hrs by wound closure assay; format: functional, tissue-based; conditions: Homo sapiens
# Procedure, shortened: (§1)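 Primary HREC grown to confluence were scratched to make a 1 mm wound and washed with PBS. They were then incubated 48 h at 37 °C in complete medium with 80 ng/mL VEGF-A and 5 μM compound, alone or with 2 μM PTZ or 2 μM AC927. Wounds were photographed by phase contrast at 0, 24 and 48 h, and closure taken as the distance both fronts moved into the wound. Mean ± SEM of three independent experiments, three wells each.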
# HREC [3] = experiment: Antimigratory activity against VEGF-A stimulated HREC assessed as inhibition of cell motility at 5 uM in presence of AC927 measured after 48 hrs by wound closure assay; format: functional; conditions: Homo sapiens; procedure, shortened: as §1
# [4] = Antiproliferative activity against VEGF-A stimulated human retinal endothelial cell assessed as reduction in cell viability measured after 48 hrs by MTT assay; format: functional; conditions: HREC
# [5] = Antiproliferative activity against VEGF-A stimulated human retinal endothelial cell assessed as reduction in cell viability measured after 72 hrs by MTT assay; format: functional; conditions: HREC
# [6] = Antiangiogenic activity against VEGF-A stimulated Human endothelial cell assessed as cell proliferation measured after 72 hrs by crystal violet assay; format: functional, tissue-based
# [7] = Antiproliferative activity against VEGF-A stimulated human retinal endothelial cell assessed as reduction in cell viability measured after 24 hrs by MTT assay; format: functional; conditions: HREC
# [8] = Antiangiogenic activity against VEGF-A stimulated human retinal endothelial cell assessed as cell proliferation measured after 48 hrs by crystal violet assay; format: functional; conditions: HREC
# Procedure, shortened: (§2)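 They were then treated at 5 μM with or without 80 ng/mL VEGF-A, with DMSO as vehicle. Cells were PBS-washed, fixed in 4% paraformaldehyde, stained with 0.5% crystal violet in 20% methanol, extracted with 10% acetic acid and read at 570/590 nm. Proliferation is given as % of vehicle; triplicate.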
# [9] = Displacement of [3H]-DTG from sigma 2 receptor in guinea pig brain membranes after 120 mins by microbeta scintillation counting method
# [10] = Antiangiogenic activity against VEGF-A stimulated human retinal endothelial cell assessed as cell proliferation measured after 24 hrs by crystal violet assay; format: functional; conditions: HREC; procedure, shortened: as §2
# HREC [11] = experiment: Antimigratory activity against VEGF-A stimulated HREC assessed as wound closure at 5 uM in presence of PTZ measured after 48 hrs by wound closure assay; format: functional, tissue-based; conditions: Homo sapiens; procedure, shortened: as §1
SMILES,Activity (HREC [1]),Activity (HREC [2]),Activity (HREC [3]),IC50 [6] [µM],IC50 [8] [µM],Ki [9] [µM],further results
CCCC(CCC)C(=O)O[C@@H](CCCN1CCC(O)(c2ccc(Cl)cc2)CC1)c1ccc(F)cc1,Active,Active,inactive,–,–,–,–
OC(CCCN1CCC(O)(c2ccc(Cl)cc2)CC1)c1ccc(F)cc1 (racemic) [HYDROXYHALOPERIDOL],–,–,–,69.2,129,–,IC50 [4]: 128 µM; IC50 [5]: 69 µM; IC50 [7]: > 200 µM
O[C@H](CCCN1CCC(O)(c2ccc(Cl)cc2)CC1)c1ccc(F)cc1,–,–,–,–,–,0.032,–
CCCC(CCC)C(=O)OC(CCCN1CCC(O)(c2ccc(Cl)cc2)CC1)c1ccc(F)cc1 (racemic),Active,Active,–,–,–,0.124,–
CCCC(CCC)C(=O)O [VALPROIC ACID],–,–,–,1380,1450,–,IC50 [10]: 1230 µM
CCCC(CCC)C(=O)O[C@H](CCCN1CCC(O)(c2ccc(Cl)cc2)CC1)c1ccc(F)cc1,Active,Active,inactive,–,–,–,Activity (HREC [11]): inactive
